Assay outcomes as filed in PubChem.
PostGolgi ctrl: yeast control strain growth, post-Golgi counter-screen | efflux-deficient yeast background strain, growth absorbance A615, 16 h | inhibition, % at 10 µM | hit rate 5% among 98,000 | AID 738
PostGolgi yeast: growth inhibition of a yeast mutant, post-Golgi transport screen | post-Golgi transport phenotypic cell assay | inhibition, % at 10 µM | hit rate 0.9% among 98,000;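 further: yeast cells grown in 1536-well plates; yeast grown about 18 h at 30C before absorbance read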
hDAT+cocaine: human DAT dopamine uptake with cocaine, either direction | Q01959 | LLC-PK1 hDAT cells, [14C]-dopamine uptake with cocaine IC80; actives deviate in either direction | B-score at 10 µM | hit rate 1.3% among 110,000 | AID 449768;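 active means Z score or B-score, a plate-position-corrected score, falls beyond the plate's 99.7% confidence bounds, in either direction; inactive means both scores lie inside the 99.7% bounds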;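 further: scored against the spread of the other compound wells on the same plate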
Target sequence (Q01959 whole entry, looked up): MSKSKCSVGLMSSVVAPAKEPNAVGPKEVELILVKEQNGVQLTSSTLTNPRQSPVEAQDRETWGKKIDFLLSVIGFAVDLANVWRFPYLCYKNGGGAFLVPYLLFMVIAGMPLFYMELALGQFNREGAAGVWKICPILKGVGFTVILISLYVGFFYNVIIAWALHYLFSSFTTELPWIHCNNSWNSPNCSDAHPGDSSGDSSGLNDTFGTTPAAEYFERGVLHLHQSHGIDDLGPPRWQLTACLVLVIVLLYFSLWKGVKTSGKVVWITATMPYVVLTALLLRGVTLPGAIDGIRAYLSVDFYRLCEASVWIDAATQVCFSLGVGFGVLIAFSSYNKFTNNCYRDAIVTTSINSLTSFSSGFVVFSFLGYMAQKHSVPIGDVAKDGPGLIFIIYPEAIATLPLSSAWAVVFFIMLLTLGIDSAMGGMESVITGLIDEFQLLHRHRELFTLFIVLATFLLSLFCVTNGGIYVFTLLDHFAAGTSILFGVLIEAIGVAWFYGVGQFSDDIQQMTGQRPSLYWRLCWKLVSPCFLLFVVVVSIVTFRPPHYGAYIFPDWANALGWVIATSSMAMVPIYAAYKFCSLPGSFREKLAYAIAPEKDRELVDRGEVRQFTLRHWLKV
Ecoli tolC: E. coli tolC mutant growth inhibition | E. coli BW25113 tolC mutant growth, OD615 | growth inhibition, % at 10 µM (by protocol) | hit rate 2.2% among 65,000;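 active means growth inhibition at or above a cutoff equal to the mean over every tested compound plus 3 SD, cut at about 60% in these data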;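 further: growth measured after 20 h incubation at 37 °C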
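Doses: one dose of 10 µM final / Material: E. coli BW25113 ΔtolC::kan, tolC deletion mutant strain / Buffer or medium: LB with kanamycin 50 µg/mL / Evaluation: percent growth inhibition / Detection: optical density read at 615 nm / Incubation: 37 °C, 20 h exposure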
D1 mod: allosteric modulators of human D1 dopamine receptor | B-score at 10 µM | P21728 | hit rate 5.9% among 58,000 | HEK293 D1, CRE-luciferase, dopamine EC30 potentiation; actives deviate in either direction;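 active means luminescence count or its row- and column-corrected plate score outside the 99.7% band of the plate's sample wells, on either side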
E coli WT exp: growth inhibitors of E. coli BW25113 wild type | OD600 absorbance | growth inhibition, % at 100 µM | hit rate 0.15% among 98,000;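 active means growth inhibition above about 50% at one test dose, limit read from the data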;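 further: growth measured after 20 h incubation at 37 °C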
The depositor's hits bear a star; x = no result shown. The list is not random: actives were taken first. Their share in the collection is about 9.3%. Unless noted, no stated cut-off is given here; in the data, active means inhibition above about 30%; inactive means the rest.

SMILES	PostGolgi ctrl	PostGolgi yeast	hDAT+cocaine	Ecoli tolC	D1 mod	E coli WT exp
Cn1nc(-c2ccc(N3CCOCC3)c(NS(=O)(=O)c3ccc(Cl)cc3)c2)c2ccccc2c1=O	30*	-11	0.73	x	x	-3
Cc1cc(C)c2c(=O)[nH]c(SCC(=O)N(C)C)nc2n1	17	36*	-0.44	x	x	-3
COc1ccc(C(=O)C(CN2CCCC2)c2ccccc2)cc1 (stereo not drawn)	-2	-4	0.022	11	x	16
Cc1ccc2nc(N3CCN(Cc4nnnn4C4CCCC4)CC3)c(C#N)cc2c1	x	x	0.022	x	x	x
Cc1ccc(OCc2nnc(SCc3nc4ccccc4[nH]3)n2Cc2ccco2)cc1	32*	-4	0.092	26	x	3
CC1CCN(CC(O)COc2ccc(F)cc2)CC1 (stereo not drawn)	2	-2	-0.32	-8	-5.6*	6
COCCNC(=O)C1CC(c2cccc(OC)c2)=NO1 (stereo not drawn)	37*	8	-0.28	-15	0.24	6
COc1ccc(C(=O)/C=C\N2CCOCC2)cc1	5	5	-2.7*	-2	-0.33	-2
O=C(O[C@H]1[C@H](Oc2ccccc2COC(=O)C2(O)C=CCCC2=O)O[C@H](CO)[C@@H](O)[C@@H]1O)c1ccccc1 (stereo partly drawn)	x	x	-0.028	x	x	x
O=C(c1cc(C2CC2)nc2ccc(Br)cc12)N1N=C(C(F)F)CC1(O)C(F)F (stereo not drawn)	x	x	0.076	x	x	x
COc1ccc(-c2c3c(=O)n(C)c(=O)n(C)c3cn2Cc2ccccn2)cc1	9	-3	0.9	5	-1.1	2
Cn1c2c(c(=O)n(C)c1=O)C(C(F)(F)F)(C(F)(F)F)N=C(c1ccc(Cl)cc1)N2	68*	47*	-3.1*	x	x	0
CCOc1ccccc1C(=O)N1CCN=C1SCc1cccnc1	1	-4	0.4	-11	-0.72	-8
O=C(Nc1nnc(-c2ccc3c(c2)CCCC3)o1)c1ccccc1Cl	28	88*	0.09	98*	-1.1	6
CCN(CC)CCCN1C(=O)c2oc3ccccc3c(=O)c2C1c1cc(OC)ccc1OC (stereo not drawn)	1	-6	-0.92	-7	-0.67	-7
O=C(Nc1ccccc1F)c1ccc(COc2ccc(Cl)cc2Cl)o1	x	x	-0.73	x	x	x
CCCOc1ccccc1N/C(=N/c1nc(C)cc(C)n1)NC(=O)Nc1ccc(Cl)cc1	0	-4	0.9	x	x	-5
Cc1cc2nnn(-c3nnc(-c4ccccc4)c4ccccc34)c2cc1C	10	1	0.19	x	x	-3
O=C(Nc1ccc2nsnc2c1)c1ccc2c(c1)OCO2	-1	13	0.01	0	-4*	-13
COc1ccc(CC(=O)Nc2c3c(nn2-c2cccc(Cl)c2)CS(=O)(=O)C3)cc1	34*	-2	0.26	-5	0.4	-3
O=[N+]([O-])c1nn(-c2ccc3c(c2)OCCO3)n(O)c1=NC1CCCCC1	16	1	0.28	x	x	-1
CC(C)Cn1c(-c2ccccc2)nc2ccccc2c1=O	1	5	-0.39	x	x	0
CCCc1ccc(Oc2cn[nH]c2-c2ccc(O)c(C)c2O)cc1	92*	80*	0.78	100*	0.0031	12
COC(=O)CCn1nnc(-c2ccc(C(C)C)cc2)n1	10	-10	0.0037	-10	-2.5*	7
CCC(=O)N1c2ccccc2NC2=C(C(=O)CC(c3ccco3)C2)C1c1ccco1 (stereo not drawn)	2	1	1.1	6	x	-1
SMILES	PostGolgi ctrl	PostGolgi yeast	hDAT+cocaine	Ecoli tolC	D1 mod	E coli WT exp
COc1ccc(NC(=O)N2CCCC(c3nc(-c4ccc(C(C)C)cc4)no3)C2)cc1 (stereo not drawn)	24	-9	1.3	62*	-0.85	-10
O=C(C1CCN(S(=O)(=O)c2ccc(Br)s2)CC1)N1CCc2ccccc21	52*	-7	-0.28	14	-0.09	-12
O=C(NCc1ccco1)C1Cc2ccccc2CN1S(=O)(=O)c1ccccc1F (stereo not drawn)	x	x	x	12	-1.2	x
O=C(Nc1nnc(-c2ccc3c(c2)OCCO3)o1)c1ccc(Cc2ccccc2)cc1	11	-4	-0.2	100*	-0.1	-1
Cc1ccc(C(C(=O)NCc2ccco2)N(C(=O)CNC(=O)c2cccs2)c2c(C)cc(C)cc2C)cc1 (stereo not drawn)	3	19	-0.5	x	x	-1
Cn1c(=O)c2c(nc(Br)n2CCc2ccccc2)n(C)c1=O	15	-6	-0.31	-8	-3.8*	-1
CCOC(=O)CSC1=C(C#N)C(c2ccc(Cl)cc2)CC(=O)N1 (stereo not drawn)	8	-17	-0.42	15	3.5	3
